Compound activity from PubChem.
Shown is part of a subset that was picked to be rich in hits.
DTT redox prof: compounds producing H2O2 with reducing agent – biochemical, NIH compound library profiling, artefact control for MLSCN library redox annotation, primary screen. DTT-dependent redox cycling H2O2, phenol red/HRP absorbance; 100% = 100 µM peroxide control, 0% = buffer. AID 878. activation, % at 10 µM. 0.03% of 200,000 active;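 active = activation of at least 50% relative to the plate's high and low controls in the primary single-dose screen; inactive = activation below 50%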;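 note: compound incubated with DTT at 0.8 mM final as the reducing agent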
L major viab: Leishmania major promastigote growth inhibition; Leishmania major promastigotes, resazurin fluorescence viability; inhibition, % at 10 µM; 9% of 200,000 active; AID 1063; in the data active = inhibition above about 50%;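 note: promastigotes grown with compound for 44 hours at 28 °C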
MPTP block: blocks calcium-induced mitochondrial swelling | 1.4% of 360,000 active | AID 602449 | isolated mouse mitochondria, Ca2+ swelling absorbance, 30 min | inhibition, % at 10 µM;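 active = inhibition of 50% or more, scaled per plate between neutral and stimulator controls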;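 note: 0% = DMSO wells given calcium and 100% = 1 mM EGTA wells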
Hep lipid drop: modulators of hepatic lipid droplet formation; AML12 mouse hepatocytes, oleate lipid droplets, BODIPY imaging; inhibition, % at 6.5 µM; 0.4% of 240,000 active; AID 1656;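 active = lipid droplet intensity inhibited by at least 50%, with more than 500 cells counted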
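Assay system: AML12 hepatocytes (mouse); Probe or stimulus: oleic acid at 100 µM to induce lipid droplet formation; Dosing: compound at 6.5 µM only; Schedule: compound with oleate, overnight; Detection: fluorescence imaging, 20x objective, two fields per well; Measure: % inhibition of lipid droplet signal.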
T cruzi repl: blocks replication of Trypanosoma cruzi | T. cruzi beta-gal in NIH3T3, luminescence, 90 h | inhibition, % (test concentration not listed) | 1.4% of 300,000 active | AID 1885;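 active = mean inhibition across valid replicates above about 55%, limit read from the data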;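 note: signal also drops with host cell toxicity which is not excluded here; 0% = plate median of DMSO wells and 100% = zero luminescence signal; higher percent means less beta-gal luminescence so fewer parasites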
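System – NIH/3T3 host cells with β-galactosidase reporter T. cruzi · Doses – single 50 nL compound addition per well in DMSO · Reagent – 5000 T. cruzi trypomastigotes/well · Medium – Low-serum DMEM with 2% FBS · Timing – ≥90 h infection period, 3 h prior cell attachment · Evaluation – parasite load inhibition, % · Technique – GalScreen luminescence, 60 min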
Rh123 counter: membrane potential counter-screen of mitochondrial pore inhibitors; shares compounds with MPTP block; 78% of 5,000 active; inhibition, % at 10 µM; isolated mitochondria, Rhodamine 123 fluorescence; in the data active = inhibition above about 22%;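 note: 0% = DMSO vehicle and 100% = positive control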
MPTP abs DR: dose response confirmation of mitochondrial permeability transition pore inhibitors | 58% of 780 active | AID 651561 | shares compounds with MPTP block | IC50, µM | isolated mitochondria swelling, absorbance; in the data active = IC50 below about 20 µM
MPTP counter DR: MPTP inhibitor counter-screen activity, dose response; IC50, µM; AID 651564; shares compounds with MPTP block; 49% of 780 active; isolated mitochondria counterscreen, fluorescence read-out; in the data active = IC50 below about 80 µM
* = called active by the depositor; i = inactive; / = no result shown; ! = not active in a repeat.

SMILES	DTT redox prof	L major viab	MPTP block	Hep lipid drop	T cruzi repl	Rh123 counter	others
Cn1c(=O)[nH]c(=O)c2c1nc(N/N=C/C(Br)=C/c1ccccc1)n2CCO	/	/	2	/	9	/
CN(C)c1cc(N/N=C\c2ccccc2)nc(N(C)C)n1	0	47	1	-4	47	/
CC(=O)Cc1nsc(NC(=O)c2ccc(-c3ccc(Cl)cc3Cl)o2)n1	0	-1	54*	/	-18	38*
O=S(=O)(Nc1nc2ccccc2nc1Nc1ccc2c(c1)OCO2)c1ccc(F)cc1	0	1	51*	6	-35	4	MPTP abs DR=4.1*;MPTP counter DR=<2.5*
COc1cccc(CNCC(O)COc2ccc(C(=O)c3ccccc3)cc2)c1 (stereo not drawn)	/	/	84*	17	53	1	MPTP abs DR=i;MPTP counter DR=51*
O=C(O)C1C2CC(C(Br)C2Br)C1C(=O)O (stereo not drawn)	/	/	-1	/	/	/
O=C(CCc1ccccc1)N1CCN(S(=O)(=O)c2cccs2)CC1	/	/	-2	-39	-2	/
Cc1ccc(CN2CCN(Cc3cccn3-c3ccccn3)CC2CCO)o1 (stereo not drawn)	-1	-2	1	1	-12	/
Cc1nc(N2CCCCCC2)c2ccccc2n1	/	/	4	-6	4	/
COc1ccccc1CNc1nc(NCCOc2ccccc2Cl)c2sccc2n1	/	/	50*	/	/	92*
O=C(Nc1ccc2ccccc2n1)c1ccccc1Br	/	/	-1	0	10	/
CC(=NNC(=S)Nc1cccc(C)c1)c1ccccn1	/	/	52*	/	/	62*
Cc1ccccc1C(=O)OCCN(C)Cc1ccccc1	-1	3	0	-6	27	/
O=C(CN1CCCC1)Nc1ccccc1Sc1ccc(Cl)cc1	0	17	0	-36	6	/
c1ccc(N/N=C(\Cc2nc3ccccc3[nH]2)c2ccccc2)cc1	1	9	50	-7	32	/
Cc1cc(OCC(=O)NC(C)C)cc(C)c1Cl	1	2	-2	-1	1	/
CC(=O)N(C)c1nc(N)n(-c2ccccc2)n1	0	-6	107*	2	-35	-3	MPTP abs DR=>100;MPTP counter DR=>80
O=C(OCc1ccccc1)N(CCCCN(CCCNCc1ccccc1)C(=O)OCc1ccccc1)CCCNCc1ccccc1	/	/	64*	/	/	-6
O=[N+]([O-])c1cccc(-c2nc(-c3cccs3)c(-c3cccs3)[nH]2)c1	2	16	104*	/	36	53*
CCC(C)n1c(S(=O)(=O)O)nc2ccccc21 (stereo not drawn)	0	-5	8	17	4	/
CCCCCCC[C@@H](C/C=C/CCC(=O)N(C)C/C(=C/Cl)C/C(=C\C(=O)N1CC(OC)=CC1=O)OC)OC	/	/	79*	/	/	19
CC(C)CNC(=S)N1CCC(c2nc(-c3ccc(F)cc3)no2)CC1	0	-4	95*	-3	/	94*
CCc1ccc(CN(C)C(=O)c2cc(COc3cccc4cnccc34)on2)cc1	/	/	99*	-22	51	103*
CCC1(c2ccc(F)cc2)NC(=O)N(CC(=O)N2c3ccccc3CC2C)C1=O (stereo not drawn)	/	/	0	/	/	/
CSc1ccc(NC(=O)NCCCN2CCN(c3ccccc3F)CC2)cc1	1	5	62*	/	1	0	MPTP abs DR=i;MPTP counter DR=29*
SMILES	DTT redox prof	L major viab	MPTP block	Hep lipid drop	T cruzi repl	Rh123 counter	others
C=CCN(CC=C)C(=O)C(=O)c1ccn(-c2c(C)csc2C(=O)OC)c1	0	1	0	1	4	/
O=C(NNC(=O)c1ccncc1)Nc1ccc([N+](=O)[O-])cc1	0	-6	82*	-6	-6	92*
COc1cccc(NS(=O)(=O)c2ccc(C)c(C(=O)N3CCCCC3)c2)c1	/	/	0	-13	5	/
CCN(CCC(=O)Nc1ccc(Br)c(C)c1)Cc1ccccc1	0	92*	80*	-15	21	5	MPTP abs DR=i;MPTP counter DR=28*
CC(C)Oc1ccc(C(=O)OCC(=O)c2ccc[nH]2)cc1	/	/	-1	/	/	/
O=[N+]([O-])c1cc(C(F)(F)F)ccc1NCCCCNS(=O)(=O)c1ccc2ccccc2c1	-3	-4	91*	/	15	79*
CCn1c(CCNC(=O)c2ccc(OC)cc2)nnc1SCC(=O)Nc1ccccc1F	-1	-5	0	-3	2	/
COc1cc(NC(=O)CCCN2C(=O)NC(C)(C)C2=O)cc(OC)c1	/	/	-3	/	/	/
COc1ccc(CC(NC(C)=O)C(=O)N2CCN(C(=O)Nc3ccc(Cl)cc3)CC2)cc1OC (stereo not drawn)	2	-5	55*	/	/	73*
CSc1ccc(CN2CCC(C)(Oc3cnc(Cl)c4ccccc34)C2)cc1 (stereo not drawn)	/	/	0	/	/	/
O=[N+]([O-])c1ccc(NC(=S)N2CCN(c3ccccc3)CC2)cc1	0	-4	72*	1	-7	84*
O=C(CNC(=O)c1ccccc1F)OCc1nc2ccc(Cl)cc2n1CCO	/	/	-1	/	/	/
CCC(C)Sc1cc(-c2nc3ccc(C)cn3c2NCc2ccccc2)ccc1OC (stereo not drawn)	/	/	54*!	/	36	105*
CC1CCN(c2ccc3nnc(CCC(=O)N4CCN(c5ccc(F)cc5)CC4)n3n2)CC1	/	/	-1	-34	0	/
COc1ccc(C)cc1Nc1n[n+](-c2ccccc2)c(-c2ccc(N(C)C)cc2)s1	/	/	89*	-65	47	100*
Cc1ccc2c(c1)CCCN2CC(=O)N(C)c1c(N)n(Cc2ccccc2)c(=O)[nH]c1=O	/	/	0	/	/	/
Cc1nnc(SCc2cccc([N+](=O)[O-])c2)s1	0	-5	-1	3	5	/
CN1C(=O)C(N=Nc2ccc([N+](=O)[O-])cc2)SC1=S (stereo not drawn)	/	/	112*	/	/	69*
CCCCNC(=O)c1sc(=S)n2c1[nH]c(=O)c1ccccc12	3	-8	96*	/	-11	80*
Cc1c(Cl)cccc1NCC(=O)Nc1ccc(Cl)cc1F	0	0	57*	-26	2	57*
C=CCN(CC=C)CCOc1ccccc1F	0	31	1	3	-4	/
